Experimental data of several laboratories.
Compare with care: the assays were run in different laboratories.
ache: Acetylcholinesterase (ache, Electrophorus electricus, UniProt O42275)
STK17B: Serine/threonine-protein kinase 17B (STK17B, Homo sapiens, UniProt O94768)
STK32A: Serine/threonine-protein kinase 32A (STK32A, Homo sapiens, UniProt Q8WU08)
S1PR1: Sphingosine 1-phosphate receptor 1 (S1PR1, Homo sapiens, UniProt P21453)

| Compound | target | test | system | setting | measurement | result |
| --- | --- | --- | --- | --- | --- | --- |
| COc1cc2c(cc1OC)C(=O)N(Cc1ccc(-c3cccs3)nc1)C2 | ache | enzyme activity, inhibitor | – | 1 µM | inhibition | -4.2% |
| Brc1cnc(Nc2cccc(CN3CCOCC3)c2)nc1NCCc1c[nH]cn1 | STK17B | enzyme activity, inhibitor, radiometric | – | 1 µM | remaining activity | 4% |
| COc1cc2c(cc1OC)C(=O)N(Cc1nccc3ccccc13)C2 | ache | enzyme activity, inhibitor | – | 1 µM | inhibition | -0.79% |
| NS(=O)(=O)c1ccc(CNc2ccnc(Nc3cccc(CN4CCOCC4)c3)n2)cc1 | STK17B | enzyme activity, inhibitor, radiometric | – | 1 µM | remaining activity | 96% |
| Cn1c2c(c3ccc(Cl)c(Cl)c31)C(C#N)C(C)(C)NC2=O (centres unmarked) | STK32A | thermal stability, DSF | – | 10 µM | ΔTm | -0.1 °C |
| N#Cc1ccc(/C=C/CN(CC[C@H](N)C(=O)O)C[C@H]2O[C@@H](n3cnc4c(N)ncnc43)[C@H](O)[C@@H]2O)cc1 | Histone-arginine methyltransferase CARM1 (CARM1, Homo sapiens, UniProt Q86X55) | enzyme activity, inhibitor | – | 1 µM | activity vs control | 100% |
| NS(=O)(=O)c1ccc(CNc2nc(Nc3cccc(CN4CCOCC4)c3)ncc2C2CC2)cc1 | STK17B | enzyme activity, inhibitor, radiometric | – | 1 µM | remaining activity | 84% |
| O[C@@H]1[C@H](O)CO[C@H]1n1cnc2c(NCc3cccc(Cl)c3)ncnc21 | Adenosine receptor A1 (ADORA1, Homo sapiens, UniProt P30542) | ligand displacement, radioligand | – | 10 µM, cell membranes | inhibition | 35% |
| Cn1c2c(Cl)c(Cl)ccc2c2cn[nH]c(=O)c21 | STK32A | thermal stability, DSF | – | 10 µM | ΔTm | -0.4 °C |
| Cc1nn(CC(F)(F)F)cc1Nc1ncc(C2CC2)c(NCc2ccc(S(N)(=O)=O)cc2)n1 | STK17B | enzyme activity, inhibitor, radiometric | – | 1 µM | remaining activity | 88% |
| COc1cc2c(cc1OC)C(=O)N(CCc1c[nH]c3ccccc13)C2 | ache | enzyme activity, inhibitor | – | 1 µM | inhibition | -4.59% |
| Cn1c2c(c3ccc(Cl)c(Cl)c31)C(C#N)C1(CCOCC1)NC2=O (centres unmarked) | STK32A | thermal stability, DSF | – | 10 µM | ΔTm | -0.3 °C |
| CC(C)(C)c1nc2c(s1)c1nc(N)ncc1c1ccc(NS(=O)(=O)c3c(F)cccc3F)c(F)c12 | Ribosomal protein S6 kinase beta-2 (RPS6KB2, Homo sapiens, UniProt Q9UBS0) | enzyme activity, inhibitor, radiometric | – | 1 µM | remaining activity | 90% |
| COc1cc2c(cc1OC)C(=O)N(Cc1n[nH]c3ccccc13)C2 | ache | enzyme activity, inhibitor | – | 1 µM | inhibition | 5.12% |
| Cc1nn(CC(F)(F)F)cc1Nc1ncc(C2CC2)c(NCCCNC(=O)C2CCC2)n1 | STK17B | enzyme activity, inhibitor, radiometric | – | 1 µM | remaining activity | 13% |
| CC(C)(C)c1nc(-c2cccc(NS(=O)(=O)c3c(F)cccc3F)c2F)c(-c2ccnc(N)n2)s1 | Mitogen-activated protein kinase kinase kinase 21 (MAP3K21, Homo sapiens, UniProt Q5TCX8) | enzyme activity, inhibitor, radiometric | – | 1 µM | remaining activity | 92% |
| CCc1cc(-c2noc(-c3cc(OC)nc(C4CCCC4)c3)n2)cc(C)c1OC[C@@H](O)CO | S1PR1 | calcium signal, agonist, fluorescence | HUVEC | – | Emax | 37% |
| CCCOc1ccc(OC)c(F)c1C(=O)c1ccc(C(=O)N[C@@H]2CNC[C@H]2NC(=O)c2ccc3[nH]ncc3c2)cc1 | RAC-gamma serine/threonine-protein kinase (AKT3, Homo sapiens, UniProt Q9Y243) | enzyme activity, inhibitor | – | 0.5 µM | remaining activity | 44% |
| COc1ccc2[nH]cc(CCN3Cc4cc(OC)c(OC)cc4C3=O)c2c1 | ache | enzyme activity, inhibitor | – | 1 µM | inhibition | 3.28% |
| CN1CCc2cc(Nc3ncc(C4CC4)c(NCCCNC(=O)C4CCC4)n3)ccc2C1 | STK17B | enzyme activity, inhibitor, radiometric | – | 1 µM | remaining activity | 4% |
| COc1cc2c(cc1OC)C(=O)N(Cc1cccnc1)C2 | ache | enzyme activity, inhibitor | – | 1 µM | inhibition | 0.13% |
| O=C(NCCCNc1nc(Nc2cccc(NC(=O)N3CCCC3)c2)ncc1I)c1cccs1 | STK17B | enzyme activity, inhibitor, radiometric | – | 1 µM | remaining activity | 4% |
| COc1cc2c(cc1OC)C(=O)N(Cc1cnc3c(c1)OCCN3C)C2 | ache | enzyme activity, inhibitor | – | 1 µM | inhibition | 1.71% |
| CCCCCCCOc1ccc(CCC(N)(CO)COP(=O)(O)O)cc1C(F)(F)F (centres unmarked) | S1PR1 | calcium signal, agonist, fluorescence | – | – | Emax | 92% |
| NS(=O)(=O)c1ccc(CNc2ccnc(Nc3cccc(NC(=O)N4CCCC4)c3)n2)cc1 | STK17B | enzyme activity, inhibitor, radiometric | – | 1 µM | remaining activity | 96% |
| FC(F)(F)Oc1cccc(-c2cnc3ccc(-c4ccncc4)nn23)c1 | Mitogen-activated protein kinase kinase kinase kinase 3 (MAP4K3, Homo sapiens, UniProt Q8IVH8) | enzyme activity, inhibitor, radiometric | – | 5 µM | activity vs control | 39% |
